We go through 1 compound from ChEMBL document CHEMBL3853342, “Design, synthesis and biological evaluation of novel benzo-α-pyrone containing piperazine derivatives as potential BRAFV600E inhibitors” (Bioorg Med Chem Lett, 2016).

Data set [1] relates to WM 266-4. Description: Induction of apoptosis in human WM266.4 cells assessed as viable cells at 4 uM after 24 hrs by Annexin V-FITC/propidium iodide based flow cytometric analysis (reference value: 92.9 %). The class given is functional. To be noted: WM 266-4, 24 h, read-out: Activity. An outline of the steps: (§1)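 Apoptosis in WM266-4 (BRAF V600E) cells after 24 h at 0, 2, 4 or 8 µM, by Annexin V-FITC/PI dual staining and flow cytometry. Percentages of apoptotic cells were calculated. Three independent experiments.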
Background: In flow cytometry, cells or beads pass a laser one at a time.

Data set [2] can be described thus: Cell cycle arrest in human WM266.4 cells assessed as accumulation at G0/G1 phase at 8 uM after 36 hrs by propidium iodide staining based FACS analysis (reference value: 64.70 %). To be noted: WM 266-4.
For data set [3], the system named is WM 266-4. Description: Induction of apoptosis in human WM266.4 cells assessed as early apoptotic cells at 4 uM after 24 hrs by Annexin V-FITC/propidium iodide based flow cytometric analysis (reference value: 1.60 %). The format is functional. A digest of the protocol:
as §1

Data set [4] has as its target Serine/threonine-protein kinase B-raf (Homo sapiens, UniProt P15056, V600E). Description: Inhibition of human recombinant GST-tagged BRAF catalytic domain (416 to 766 residues) V600E mutant expressed in baculovirus expression system preincubated for 1 hr followed by human full length recombinant N-terminal His-tagged MEK1 substrate addition measured after 25 mins by gel electrophoresis method.

The nature of data set [5]: Cell cycle arrest in human WM266.4 cells assessed as accumulation at G2/M phase at 2 uM after 24 hrs by propidium iodide staining based FACS analysis (reference value: 14.39 %). The format is functional. To be noted: WM 266-4. A digest of the protocol: (§2)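 WM266-4 (BRAF V600E melanoma) cells exposed to 0, 2, 4 or 8 µM for 24 h. Cell-cycle distribution by flow cytometry, with G1, S and G2/M fractions gated. Three independent experiments.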

The nature of data set [6]: Cell cycle arrest in human WM266.4 cells assessed as accumulation at G0/G1 phase at 2 uM after 24 hrs by propidium iodide staining based FACS analysis (reference value: 56.58 %). The format is functional. To be noted: WM 266-4. A digest of the protocol: as §2
The nature of data set [7]: Induction of apoptosis in human WM1361 cells assessed as late apoptotic cells at 60 uM after 24 hrs by Annexin V-FITC/propidium iodide based flow cytometric analysis (reference value: 2.96 %). The format is functional.
Data set [8] has as its system WM 266-4. Description: Induction of apoptosis in human WM266.4 cells assessed as increase in apoptotic cells after 24 hrs by Annexin V-FITC/propidium iodide based flow cytometric analysis. The format is functional, cell-based. A digest of the protocol:
as §1

Data set [9] in a line: Cell cycle arrest in human WM266.4 cells assessed as accumulation at G0/G1 phase at 8 uM after 24 hrs by propidium iodide staining based FACS analysis (reference value: 56.58 %). The format is functional. To be noted: WM 266-4. An outline of the steps:
as §2

A short description of data set [10]: Induction of apoptosis in human WM1361 cells assessed as viable cells at 40 uM after 24 hrs by Annexin V-FITC/propidium iodide based flow cytometric analysis (reference value: 95.2 %). The class given is functional. The settings on record: WM1361, 24 h, read-out: Activity.
Data set [11] can be described thus: Cell cycle arrest in human WM266.4 cells assessed as accumulation at S phase at 4 uM after 24 hrs by propidium iodide staining based FACS analysis (reference value: 29.03 to 29.51%). To be noted: WM 266-4. The format is functional. A digest of the protocol: as §2
The nature of data set [12]: Induction of apoptosis in human WM1361 cells assessed as early apoptotic cells at 40 uM after 24 hrs by Annexin V-FITC/propidium iodide based flow cytometric analysis (reference value: 1.02 %). The class given is functional.
Data set [13] in a line: Cell cycle arrest in human WM266.4 cells assessed as accumulation at G2/M phase at 4 uM after 36 hrs by propidium iodide staining based FACS analysis (reference value: 5.79 %). The class given is functional. To be noted: WM 266-4.
Data set [14] is described as follows: Cytotoxicity against human 293T cells assessed as cell growth inhibition after 24 hrs by MTT assay. The class given is toxicity, cell-based, HEK-293T. In general terms: Tetrazolium dyes change colour on reduction, which living cells bring about.
Data set [15] can be described thus: Cell cycle arrest in human WM266.4 cells assessed as accumulation at G2/M phase at 8 uM after 24 hrs by propidium iodide staining based FACS analysis (reference value: 14.39 %). The class given is functional. To be noted: WM 266-4. An outline of the steps: as §2
Data set [16] is described as follows: Cell cycle arrest in human WM266.4 cells assessed as accumulation at G0/G1 phase at 8 uM after 12 hrs by propidium iodide staining based FACS analysis (reference value: 64.70 %). The settings on record: WM 266-4.
A short description of data set [17]: Antiproliferative activity against human WM1361 cells assessed as cell growth inhibition after 24 hrs by MTT assay. The class given is functional, cell-based. The settings on record: WM1361, 24 h.

A word on the IC50: it is the point on the concentration scale where inhibition reaches its midpoint. The term CC50 denotes the concentration that lowers cell viability or growth by half.

Serine/threonine-protein kinase B-raf, sequence (P15056 2-766 V600E limits assumed): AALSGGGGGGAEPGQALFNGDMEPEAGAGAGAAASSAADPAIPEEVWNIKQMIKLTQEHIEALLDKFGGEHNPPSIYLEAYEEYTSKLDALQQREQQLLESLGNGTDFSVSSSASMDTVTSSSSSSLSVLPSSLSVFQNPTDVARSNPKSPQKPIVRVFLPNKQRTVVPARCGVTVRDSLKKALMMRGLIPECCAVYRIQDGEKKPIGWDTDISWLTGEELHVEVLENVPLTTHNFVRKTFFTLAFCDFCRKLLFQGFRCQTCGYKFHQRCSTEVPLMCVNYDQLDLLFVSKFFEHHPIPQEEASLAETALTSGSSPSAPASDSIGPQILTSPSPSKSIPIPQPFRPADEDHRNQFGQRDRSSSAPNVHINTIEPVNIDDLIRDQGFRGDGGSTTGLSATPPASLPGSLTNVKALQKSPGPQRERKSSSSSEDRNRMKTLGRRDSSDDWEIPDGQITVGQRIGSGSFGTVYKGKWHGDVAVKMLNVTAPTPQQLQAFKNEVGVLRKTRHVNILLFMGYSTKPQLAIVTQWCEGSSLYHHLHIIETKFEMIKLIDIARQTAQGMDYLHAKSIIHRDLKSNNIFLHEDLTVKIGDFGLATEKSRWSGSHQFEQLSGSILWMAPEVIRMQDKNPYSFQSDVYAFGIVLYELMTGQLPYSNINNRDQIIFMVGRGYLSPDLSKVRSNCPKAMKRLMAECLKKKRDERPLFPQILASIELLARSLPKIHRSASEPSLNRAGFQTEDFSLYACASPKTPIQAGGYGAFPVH

Consider `O=c1oc2ccccc2c(N2CCN(C(c3ccccc3)c3ccccc3)CC2)c1CO`, for which the viability at 4 µM with WM 266-4 [1] is 52.5%. The Activity in data set [2] was 89.3%; in the data set on WM 266-4 [3], 24.4%; in data set [5] it was 12.6%; in [6], 65.8%; in [7], 5.29%; with WM 266-4 [8], “Dose-dependent effect”. Further, the Activity came to 82.4% in data set [9]; 5.88% in data set [11]; 0.856% in data set [12]; 2.41% in [13]; 11.1% in data set [15]; 66.2% in [16]. Moreover, the IC50 is 0.37 µM in data set [4] and 21.1 µM in data set [17]. Moreover, the viability at 40 µM in data set [10] was found to be 92.9%. Besides, the CC50 at 24 h in data set [14] is above 50 µM.
